TMEM16A inh – TMEM16A chloride channel inhibitors, primary screen, cell-based, HTS | Anoctamin-1 (Mus musculus), Q8BHY3 | HEK293 TMEM16A/YFP iodide influx fluorescence, ionomycin | normalized B-score (activity score, 25-100; higher = stronger inhibition) at 10 µM | actives 1.2% (n = 310,000) | AID 588511, 2011;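 active = ratio plate-corrected score three or more library SD toward inhibition, starting fluorescence score within five deviations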;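 also: score derived from kinetic fluorescence span divided by baseline fluorescence per well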
SR-BI HDL uptake – inhibitors of SR-BI mediated HDL lipid uptake, primary screen, ldlA[mSR-BI] cells, fluorescence, single point; Scavenger receptor class B member 1 (Mus musculus), Q61009; ldlA[mSR-BI] CHO cells, DiI-HDL uptake fluorescence, 3 h; inhibition, % at 12.5 µM; actives 0.96% (n = 320,000); AID 488896, 2010;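 active = mean replicate inhibition of at least 70% and a set share of replicates each scoring 70 or more; inconclusive = meets just one of the two criteria; inactive = fails both criteria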;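 also: 0% = median of neutral control wells and 100% = median of positive control wells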
Target sequence (Q61009 whole entry, looked up): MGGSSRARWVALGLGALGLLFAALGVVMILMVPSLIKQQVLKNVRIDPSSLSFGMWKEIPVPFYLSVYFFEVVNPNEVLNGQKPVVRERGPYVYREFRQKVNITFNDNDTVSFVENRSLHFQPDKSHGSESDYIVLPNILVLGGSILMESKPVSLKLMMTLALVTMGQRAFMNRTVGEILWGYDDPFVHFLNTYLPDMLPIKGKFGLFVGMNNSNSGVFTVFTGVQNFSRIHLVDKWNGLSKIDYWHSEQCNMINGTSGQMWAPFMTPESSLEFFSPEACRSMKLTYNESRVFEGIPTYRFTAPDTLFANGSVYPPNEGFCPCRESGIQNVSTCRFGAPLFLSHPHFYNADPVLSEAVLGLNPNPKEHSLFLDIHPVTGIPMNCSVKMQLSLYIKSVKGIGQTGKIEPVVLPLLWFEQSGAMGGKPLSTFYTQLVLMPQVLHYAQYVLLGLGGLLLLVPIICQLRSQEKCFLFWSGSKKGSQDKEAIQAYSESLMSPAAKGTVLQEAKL
FID counter – compounds displacing fluorescent DNA intercalator, primary screen, artefact control for HCV NS3 helicase inhibitor project, biochemical, FID fluorescence. DNA fluorescent intercalator displacement. inhibition, % at 7.9 µM. actives 0.17% (n = 290,000). AID 1845, 2009; in the data active = inhibition above about 37%;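 also: 0% = vehicle and 100% = reference compound; higher means more ethidium bromide displaced from hairpin DNA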
TMEM16A act – TMEM16A chloride channel activators or potentiators, primary screen, cell-based, HTS | Anoctamin-1 (Mus musculus), Q8BHY3 | HEK293 TMEM16A/YFP-H148Q/I152L, iodide quench fluorescence; hits give low values | B-score at 10 µM | actives 0.3% (n = 340,000);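 active = fluorescence-ratio B-score plate-corrected deviation score at least 3 library SD below zero, with starting fluorescence score within 5 deviations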;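 also: channel opened by trigger with iodide after compound preincubation; score built on the fluorescence ratio of max minus min over baseline; more negative score means more quench and so TMEM16A activation or potentiation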
SR-BI DiI-HDL act – activators of SR-BI mediated DiI-HDL uptake, primary screen, ldlA[mSR-BI] CHO cells, DiI fluorescence | actives 0.096% (n = 320,000) | AID 504775, 2011 | 3 h; 100 = double the neutral-control signal | activation, % at 12.5 µM;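 active = mean replicate activation of at least 60% and every replicate at or above 60%; inconclusive = mean or all-replicate condition met, but not both; inactive = mean below 60% and not all replicates reaching 60%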;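 also: 0% = median plate neutral-control signal and 100% = twice that signal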
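Assay system: CHO ldlA[mSR-BI] cells, LDL receptor-null, SR-BI overexpressing; medium: Ham's F12 with 0.5% BSA, HEPES 25 mM, pH 7.4; also added: DiI-HDL 10 µg/mL; timing: 3 h uptake period with compound, 37 °C; signal: DiI fluorescence, bottom read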
Kir21 inh – inhibitors of mouse Kir2.1 inward-rectifier potassium channel. Inward rectifier potassium channel 2 (Mus musculus), P35561. HEK293-Kir2.1, FluxOR thallium flux fluorescence; hits give low values. B-score at 10 µM. actives 0.85% (n = 310,000). AID 1672, 2009;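 active = fluorescence ratio B-score at or below minus 3 SD of library scores, with starting-brightness B-score within 2 SD, cut at about -4.2 in these data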;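 also: channel flux triggered by added potassium and thallium sulfate stimulus; B-score of peak minus minimum fluorescence over baseline after thallium stimulus; more negative B-score means stronger Kir2.1 block with less thallium influx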
DiI quencher – quenches DiI-HDL fluorescence, an SR-BI assay artifact. AID 540326. AC50, µM (titrated, usually from 35 µM), for inactives: at the top dose activity change, negative = quenching. cell-free DiI-HDL fluorescence quenching, 30 min. shares compounds with SR-BI HDL uptake. actives 20% (n = 470);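 active = quenching, a falling signal, with AC50 below a set limit tied to the top valid dose, actives reach about 32 µM in these data; inconclusive = no clear call, values can overlap the other calls; inactive = rising signal, and the rest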
* hit, by the source's call; i = inactive; ? = inconclusive; nt = not tested or not shown. Sampled rows, rich in hits. Any-hit rate of the full collection: about 3%.

SMILES | TMEM16A inh | SR-BI HDL uptake | FID counter | TMEM16A act | SR-BI DiI-HDL act | Kir21 inh | DiI quencher
COc1cc([N+](=O)[O-])ccc1NC(=O)Nc1cnccn1 | i | 12 | 6 | i | -12 | -0.04 | nt
CCCCCCC(=O)Nc1nc(C)c(-c2csc(Nc3ccc(Cl)cc3)n2)s1 | i | 120* | 0 | i | -120 | 1.7 | 1.1µM*
Cc1cc(Nc2cccc(Br)c2)c2ccccc2n1 | i | nt | nt | i | nt | -1.8 | nt
O=C(Cc1ccc(Cl)cc1)NN1C(=O)c2ccccc2C1=O | i | -23 | -8 | i | 23 | 0.42 | nt
COc1cc(C2=NOC(C(=O)N3CCCCCC3)C2)cc(OC)c1OC (stereo unspecified) | i | 10 | -14 | i | -10 | 0.04 | nt
COC(=O)c1cnc(Oc2ccc(NC(=O)NC(=O)c3c(OC)cccc3OC)cc2)cc1C(F)(F)F | i | ? | -3 | i | -71 | -0.64 | 1%
COc1ccc2c(c1)OC[C@H]1[C@H]2N2C(=O)c3cc(Cl)ccc3NC(=O)[C@@]2(C)[C@H]1c1ccccc1 | i | 72* | nt | i | -72 | nt | -6%
CCCN(CCC)C(=O)C1CCN(c2ccc(S(=O)(=O)N3CCOCC3)cc2[N+](=O)[O-])CC1 | i | 1 | -48 | i | -1 | -0.46 | nt
Cc1ccc(S(=O)(=O)Nc2ccccc2N2CCOCC2)cc1 | i | -4 | -32 | i | 4 | -0.74 | nt
COc1ccc(/C=C(\C#N)c2nc3ccccc3[nH]2)cc1O | nt | 35 | -1 | i | -35 | 1.6 | nt
Cc1c(Nc2nc3ccccc3nc2N2CCN(c3ccccc3)CC2)c(=O)n(-c2ccccc2)n1C | i | ? | -9 | i | -72 | 0.02 | -8%
O=C(C1CCN(S(=O)(=O)Cc2ccccc2)CC1)N1CCN(c2ncccn2)CC1 | i | 24 | -16 | i | -24 | -1.3 | nt
Cc1c(C)n(Cc2ccccc2)c2ccc(C(=O)NCCN3CCOCC3)cc12 | i | 28 | -4 | i | -28 | -1.6 | nt
CCOc1cc(N2CCOCC2)c(OCC)cc1NC(=O)c1cc(-c2ccco2)nc2ccccc12 | i | 79* | -9 | i | -79 | 0.53 | 24µM*
O=c1cc(-c2c(F)c(F)c(F)c(F)c2F)oc2ccccc12 | i | -17 | -1 | i | 17 | -0.18 | nt
COCCOC(=O)c1[nH]c2c(c1C)C(=O)CC(c1ccco1)C2 (stereo unspecified) | i | ? | -10 | i | -72 | 2.1 | -2%
COc1ccccc1CNC(=O)C1CCN(S(=O)(=O)c2ccc(N3CCCC3=O)cc2)CC1 | i | -11 | -44 | i | 11 | 0.23 | nt
CCCCOc1ccc(CSCCNC(=S)Nc2ccccc2)cc1 | i | 37 | -8 | i | -37 | -1.5 | nt
[O-]/[N+](=C/c1ccccc1)c1ccccc1 | nt | -36 | nt | i | 36 | nt | nt
CC1CCN(S(=O)(=O)c2ccc(NC(=O)C3CSC4(C)CCC(=O)N34)cc2)CC1 (stereo unspecified) | i | 3 | nt | i | -3 | 0.01 | nt
Cc1cccc(S(=O)C(c2ccccc2)c2ccccc2)c1 (stereo unspecified) | nt | 7 | nt | i | -7 | nt | nt
CCN(C(=O)COC(=O)c1c(C)c(-c2ccccc2)nc2ccccc12)C1CCS(=O)(=O)C1 (stereo unspecified) | i | 75* | -36 | i | -75 | 0.11 | -1%
COCc1cc(=O)oc2cc(NC(=O)c3ccc(C(C)(C)C)cc3)ccc12 | i | ? | -13 | i | -71 | -0.94 | 3%

Compound activity as filed in PubChem BioAssay.
